Assay results reported in publication PMC6528680 (Journal of natural products, 2019).
Like-named read-outs stand apart in the source and are kept apart here.

Assays:
[1] = assay type: in vivo, mice (C57BL/6J, C3H/HeJ, mps/mps); conditions: for concentration at 20 min: mouse, ip, 100 mg/kg
Procedure, shortened: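 Test compound dosed IP at 100 mg/kg in DMSO to 15-week female BL/6J, female HeJ and male mps/mps mice (n=3–5/group). Blood and marrow were taken under isoflurane at 20 min. Marrow pellets were resuspended in 50 mM sodium acetate pH 5 and held 2 h on ice, then supernatants were kept. Serum was acidified to pH 5, and aglycone and glucuronide were measured by HLB solid-phase extraction and LC/MS. Mean ± SEM.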

[2] = assay type: in vivo, mice (C57BL/6J, C3H/HeJ); conditions: mouse, po, 500 mg/kg
Procedure, shortened: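 Oral gavage of 500 mg/kg in DMSO to C57BL/6J and C3H/HeJ mice (n=3–4/group), with sampling at 30 min under isoflurane. Marrow pellets were suspended in 50 mM sodium acetate pH 5 for 2 h on ice and centrifuged. Serum was acidified to pH 5 with HCl before HLB extraction and LC/MS. Marrow concentrations were corrected to pellet volume, assuming density 1.06 g/ml. Mean ± SEM.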

[3] = target: T1, GUSB (Mus musculus, UniProt P12265); assay type: biochemical, C57BL/6NJ mice; conditions: 10 μM added in vitro, 2 h, 37°C, physiologic pH
T1 sequence (P12265 23-648): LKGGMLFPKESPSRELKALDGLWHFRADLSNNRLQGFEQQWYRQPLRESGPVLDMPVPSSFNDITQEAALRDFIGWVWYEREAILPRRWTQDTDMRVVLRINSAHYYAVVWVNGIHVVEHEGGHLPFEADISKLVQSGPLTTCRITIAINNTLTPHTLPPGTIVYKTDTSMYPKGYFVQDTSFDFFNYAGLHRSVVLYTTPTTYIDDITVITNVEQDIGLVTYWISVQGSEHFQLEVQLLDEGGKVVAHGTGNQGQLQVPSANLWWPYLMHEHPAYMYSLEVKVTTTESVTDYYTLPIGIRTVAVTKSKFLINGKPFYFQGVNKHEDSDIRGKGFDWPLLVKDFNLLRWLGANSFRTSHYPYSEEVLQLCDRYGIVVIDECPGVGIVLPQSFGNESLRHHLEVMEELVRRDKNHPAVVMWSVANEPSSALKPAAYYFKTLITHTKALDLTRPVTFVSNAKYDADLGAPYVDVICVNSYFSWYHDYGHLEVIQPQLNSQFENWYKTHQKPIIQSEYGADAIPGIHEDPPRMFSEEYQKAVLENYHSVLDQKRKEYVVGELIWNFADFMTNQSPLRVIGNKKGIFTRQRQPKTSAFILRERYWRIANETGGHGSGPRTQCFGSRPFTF

[4] = system: RANKL-stimulated osteoclast formation in RAW 264.7 cells; test: RANKL-stimulated osteoclastogenesis assay; assay type: cell-based, murine; conditions: even at 10-fold higher doses than the curcumin IC50
Procedure, shortened: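 RAW 264.7 cells were seeded at 5×10^3/well in DMEM with 10% FBS and 1% pen/strep and left to adhere overnight at 37°C, 5% CO2. They were pretreated 4 h with the test compound, then stimulated with recombinant mouse RANKL (50 ng/mL final) for 72 h at 37°C. TRAP-positive multinucleated osteoclasts were counted. n=4/group, mean ± SEM.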

[5] = target: T1, GUSB; assay type: biochemical, C57BL/6J mice; conditions: 0.5 μM curcumin-glucuronide added ex vivo, sodium acetate buffer 50 mM pH 5, 2 h
[6] = target: T2, rh-HPSE (Homo sapiens, UniProt Q9Y251); test: Deconjugation of curcumin-glucuronide by recombinant enzyme; assay type: biochemical; conditions: 5 μg/mL (100 nM) enzyme, 459 nM substrate, 24 h, 37°C, pH 5
T2 sequence (Q9Y251 158-543 limits assumed): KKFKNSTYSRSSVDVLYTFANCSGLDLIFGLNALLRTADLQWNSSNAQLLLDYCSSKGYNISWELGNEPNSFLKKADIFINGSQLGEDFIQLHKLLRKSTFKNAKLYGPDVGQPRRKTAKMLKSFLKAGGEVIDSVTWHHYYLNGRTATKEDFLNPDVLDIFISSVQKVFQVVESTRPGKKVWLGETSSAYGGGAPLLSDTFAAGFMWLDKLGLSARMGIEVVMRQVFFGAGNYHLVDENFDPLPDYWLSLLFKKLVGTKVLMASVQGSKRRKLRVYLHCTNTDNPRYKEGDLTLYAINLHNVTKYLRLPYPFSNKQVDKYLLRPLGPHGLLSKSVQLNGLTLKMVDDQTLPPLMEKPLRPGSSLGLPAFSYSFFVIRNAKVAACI
T2 sequence (Q9Y251 36-109 limits assumed): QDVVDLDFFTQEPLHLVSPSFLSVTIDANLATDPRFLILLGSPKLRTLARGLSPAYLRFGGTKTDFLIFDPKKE
Procedure, shortened: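 Recombinant human enzyme was incubated with synthesized glucuronide substrate in an enzyme-optimized pH 5 buffer for 24 h at 37°C. Activity was taken from quantitation of the remaining glucuronide substrate and the released aglycone product. n=3–6 per group.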

`COc1cc(/C=C/C(=O)CC(=O)/C=C/c2ccc(O[C@@H]3O[C@H](C(=O)O)[C@@H](O)[C@H](O)[C@H]3O)c(OC)c2)ccc1O` [curcumin-glucuronide] showed a concentration at 20 min ([1]; female, C3H/HeJ, bone marrow suspension) of 2.7 µM, a concentration at 20 min ([1]; female, C3H/HeJ, serum) of 92.1 µM and a concentration at 20 min ([1]; female, C57BL/6J, bone marrow suspension) of 1.3 µM. The concentration at 20 min ([1]; female, C57BL/6J, serum) was 92.7 µM, the concentration at 20 min ([1]; male, mps/mps, serum) was 151 µM and the “Increase of bone marrow curcumin-glucuronide concentrations vs BL/6J” value ([1]; mps/mps mice, IP curcumin) was 4 fold. The concentration at 30 min ([2]; C57BL/6J, bone marrow suspension) was 0.36 µM, the concentration at 30 min ([2]; C57BL/6J, serum) was 82.7 µM and the concentration at 30 min ([2]; male, C3H/HeJ, bone marrow suspension) was 1.19 µM. For the same molecule, the concentration at 30 min ([2]; male, C3H/HeJ, serum) was 80 µM, the “Deconjugation in conditioned media from bone marrow cells” value [3] was “forming detectable aglycone curcumin” and the “Effect on RANKL-stimulated osteoclast formation” value [4] was “without effect”. The “Deconjugation by soluble GUSB activity in cell-free marrow fractions” value [5] was “sufficient to deconjugate” and the “Ability of HPSE to deconjugate curcumin glucuronide” value [6] was “only GUSB and KL were able to deconjugate”.
